Assay results taken from ChEMBL document CHEMBL5034013, “Discovery of VNRX-7145 (VNRX-5236 Etzadroxil): An Orally Bioavailable β-Lactamase Inhibitor for Enterobacterales Expressing Ambler Class A, C, and D Enzymes” (J Med Chem, 2021).
pIC50: −log10 of the molar value.

Tests used:
[1] = Oral bioavailability in rat at 10 mg/kg administered as cassette dose measured by UPLC-MS/MS; format: ADME, organism-based; conditions: in vivo, 10 mg/kg, in the assay text read “measured” for “administered as cassette dose measured”
In short: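 Ester prodrugs are given to rats by oral gavage, some as a cassette with another ester. F is the percent absolute oral bioavailability of the parent, corrected for the MW difference between prodrug and parent.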

[2] = Oral bioavailability in mouse at 5 mg/kg administered as cassette dose measured by UPLC-MS/MS analysis; format: ADME, organism-based; conditions: in vivo
In short: (§1)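 Ester prodrugs are dosed orally. F is the percent absolute oral bioavailability of the parent boronate, corrected for the molecular-weight difference between prodrug and parent.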

[3] = Oral bioavailability in dog at 10 mg/kg administered as cassette dose measured by UPLC-MS/MS analysis; format: ADME, organism-based, Canis lupus familiaris; conditions: in vivo; in short: as §1
[4] = Oral bioavailability in monkey at 10 mg/kg administered as cassette dose measured by UPLC-MS/MS analysis; format: ADME, organism-based, Macaca mulatta; conditions: rhesus monkey, in vivo; in short: as §1
[5] = system: Escherichia coli; assay: Antibacterial activity against Escherichia coli expressing TEM-1/SHV-12 assessed as concentration required to restore ceftibuten activity incubated for 16 to 20 hrs in presence of 1 ug/ml ceftibuten by broth microdilution method; format: functional; conditions: time 16-20 hrs
[6] = system: Escherichia coli; assay: Antibacterial activity against Escherichia coli expressing CTX-M-2 assessed as concentration required to restore ceftibuten activity incubated for 16 to 20 hrs in presence of 1 ug/ml ceftibuten by broth microdilution method; format: functional; conditions: time 16-20 hrs
[7] = Inhibition of bacterial beta-lactamase SHV-5 using cefotaxime as substrate preincubated for 15 mins followed by substrate addition and measured after 10 mins by spectrophotometric analysis; design: species or system Bacteria
In short: (§2)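 IC50 is the mean of duplicate runs on separate days. A run was repeated automatically if it differed by more than 20% from the previous result.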

[8] = Inhibition of bacterial beta-lactamase KPC-2 using imipenem as substrate preincubated for 15 mins followed by substrate addition and measured after 10 mins by spectrophotometric analysis; design: species or system Bacteria; in short: as §2
[9] = Inhibition of bacterial beta-lactamase AmpC using nitrocefin as substrate preincubated for 15 mins followed by substrate addition and measured after 10 mins by spectrophotometric analysis; design: species or system Bacteria; in short: as §2
[10] = Inhibition of bacterial beta-lactamase OXA-48 using nitrocefin as substrate preincubated for 15 mins followed by substrate addition and measured after 10 mins by spectrophotometric analysis; design: species or system Bacteria; in short: as §2
[11] = system: Escherichia coli; assay: Antibacterial activity against Escherichia coli expressing CTX-M-15/TEM-1 assessed as concentration required to restore ceftibuten activity incubated for 16 to 20 hrs in presence of 1 ug/ml ceftibuten by broth microdilution method; format: functional; conditions: time 16-20 hrs
[12] = system: Klebsiella pneumoniae; assay: Antibacterial activity against Klebsiella pneumoniae expressing SHV-12/TEM-1 assessed as concentration required to restore ceftibuten activity incubated for 16 to 20 hrs in presence of 1 ug/ml ceftibuten by broth microdilution method; format: functional; conditions: time 16-20 hrs
[13] = system: Escherichia coli; assay: Antibacterial activity against Escherichia coli 786978 expressing KPC assessed as concentration required to restore ceftibuten activity incubated for 16 to 20 hrs in presence of 1 ug/ml ceftibuten by broth microdilution method; format: functional; conditions: time 16-20 hrs
[14] = system: Klebsiella pneumoniae; assay: Antibacterial activity against Klebsiella pneumoniae 156309 expressing SHV-11/TEM-1/KPC-2 assessed as concentration required to restore ceftibuten activity incubated for 16 to 20 hrs in presence of 1 ug/ml ceftibuten by broth microdilution method; format: functional; conditions: time 16-20 hrs
[15] = system: Escherichia coli; assay: Antibacterial activity against Escherichia coli J53 expressing SHV-5/TEM-1/AmpC assessed as concentration required to restore ceftibuten activity incubated for 16 to 20 hrs in presence of 1 ug/ml ceftibuten by broth microdilution method; format: functional; conditions: time 16-20 hrs
[16] = system: Klebsiella pneumoniae; assay: Antibacterial activity against Klebsiella pneumoniae 196477 expressing AmpC/CMY-2/TEM-1/CTX-M-15 assessed as concentration required to restore ceftibuten activity incubated for 16 to 20 hrs in presence of 1 ug/ml ceftibuten by broth microdilution method; format: functional; conditions: time 16-20 hrs
[17] = system: Escherichia coli; assay: Antibacterial activity against Escherichia coli 664507 expressing OXA-48 assessed as concentration required to restore ceftibuten activity incubated for 16 to 20 hrs in presence of 1 ug/ml ceftibuten by broth microdilution method; format: functional; conditions: time 16-20 hrs
In short: (§3)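 Tested against a 25-strain challenge panel of clinical E. coli and K. pneumoniae isolates carrying ESBL (n = 5), KPC (n = 11), class C (n = 4) or OXA-48 (n = 5) β-lactamases. Ceftibuten was held at 1 μg/mL while the BLI concentration varied. The read-out was the BLI concentration that rescued ceftibuten activity.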

[18] = system: Klebsiella pneumoniae; assay: Antibacterial activity against Klebsiella pneumoniae expressing OXA-48 assessed as concentration required to restore ceftibuten activity incubated for 16 to 20 hrs in presence of 1 ug/ml ceftibuten by broth microdilution method; format: functional; conditions: time 16-20 hrs
[19] = system: Klebsiella pneumoniae; assay: Antibacterial activity against Klebsiella pneumoniae expressing TEM-1/SHV-12 assessed as concentration required to restore ceftibuten activity incubated for 16 to 20 hrs in presence of 1 ug/ml ceftibuten by broth microdilution method; format: functional; conditions: time 16-20 hrs
[20] = system: Klebsiella pneumoniae; assay: Antibacterial activity against Klebsiella pneumoniae expressing SHV-5/KPC-2/TEM-1 assessed as concentration required to restore ceftibuten activity incubated for 16 to 20 hrs in presence of 1 ug/ml ceftibuten by broth microdilution method; format: functional; conditions: time 16-20 hrs
[21] = system: Escherichia coli; assay: Antibacterial activity against Escherichia coli expressing AmpC/SHV-12/CTX-M-15/TEM-1 assessed as concentration required to restore ceftibuten activity incubated for 16 to 20 hrs in presence of 1 ug/ml ceftibuten by broth microdilution method; format: functional; conditions: time 16-20 hrs
[22] = system: Klebsiella pneumoniae; assay: Antibacterial activity against Klebsiella pneumoniae expressing SHV-1/TEM-1/KPC-2 assessed as concentration required to restore ceftibuten activity incubated for 16 to 20 hrs in presence of 1 ug/ml ceftibuten by broth microdilution method; format: functional; conditions: time 16-20 hrs
[23] = system: Klebsiella pneumoniae; assay: Antibacterial activity against Klebsiella pneumoniae expressing SHV-11/TEM-1/KPC-3 assessed as concentration required to restore ceftibuten activity incubated for 16 to 20 hrs in presence of 1 ug/ml ceftibuten by broth microdilution method; format: functional; conditions: time 16-20 hrs
[24] = system: Klebsiella pneumoniae; assay: Antibacterial activity against Klebsiella pneumoniae expressing SHV-12/TEM-1/KPC-2/AmpC assessed as concentration required to restore ceftibuten activity incubated for 16 to 20 hrs in presence of 1 ug/ml ceftibuten by broth microdilution method; format: functional; conditions: time 16-20 hrs
[25] = system: Klebsiella pneumoniae; assay: Antibacterial activity against Klebsiella pneumoniae expressing KPC-3/TEM-1/AmpC assessed as concentration required to restore ceftibuten activity incubated for 16 to 20 hrs in presence of 1 ug/ml ceftibuten by broth microdilution method; format: functional; conditions: time 16-20 hrs
[26] = system: Escherichia coli; assay: Antibacterial activity against Escherichia coli 849121 expressing KPC assessed as concentration required to restore ceftibuten activity incubated for 16 to 20 hrs in presence of 1 ug/ml ceftibuten by broth microdilution method; format: functional; conditions: time 16-20 hrs
[27] = system: Klebsiella pneumoniae; assay: Antibacterial activity against Klebsiella pneumoniae 845661 expressing KPC assessed as concentration required to restore ceftibuten activity incubated for 16 to 20 hrs in presence of 1 ug/ml ceftibuten by broth microdilution method; format: functional; conditions: time 16-20 hrs
[28] = system: Klebsiella pneumoniae; assay: Antibacterial activity against Klebsiella pneumoniae 845670 expressing KPC assessed as concentration required to restore ceftibuten activity incubated for 16 to 20 hrs in presence of 1 ug/ml ceftibuten by broth microdilution method; format: functional; conditions: time 16-20 hrs
[29] = system: Escherichia coli; assay: Antibacterial activity against Escherichia coli SI-P026TC expressing CMY-2/TEM-1 assessed as concentration required to restore ceftibuten activity incubated for 16 to 20 hrs in presence of 1 ug/ml ceftibuten by broth microdilution method; format: functional; conditions: time 16-20 hrs
[30] = system: Klebsiella pneumoniae; assay: Antibacterial activity against Klebsiella pneumonia 217917 expressing CMY-2/TEM-1 assessed as concentration required to restore ceftibuten activity incubated for 16 to 20 hrs in presence of 1 ug/ml ceftibuten by broth microdilution method; format: functional; conditions: time 16-20 hrs; in short: as §3
[31] = system: Klebsiella pneumoniae; assay: Antibacterial activity against Klebsiella pneumonia DOV expressing OXA-48 assessed as concentration required to restore ceftibuten activity incubated for 16 to 20 hrs in presence of 1 ug/ml ceftibuten by broth microdilution method; format: functional; conditions: time 16-20 hrs; in short: as §3
[32] = system: Klebsiella pneumoniae; assay: Antibacterial activity against Klebsiella pneumonia SI-C05 expressing OXA-48 assessed as concentration required to restore ceftibuten activity incubated for 16 to 20 hrs in presence of 1 ug/ml ceftibuten by broth microdilution method; format: functional; conditions: time 16-20 hrs; in short: as §3
[33] = system: Escherichia coli; assay: Antibacterial activity against Escherichia coli 664520 expressing OXA-48 assessed as concentration required to restore ceftibuten activity incubated for 16 to 20 hrs in presence of 1 ug/ml ceftibuten by broth microdilution method; format: functional; conditions: time 16-20 hrs; in short: as §3

For CCC(=O)N[C@H]1Cc2cccc(C(=O)OCOC(=O)C(C)(C)C)c2OB1O, the bioavailability [1] was 99%, the bioavailability [2] was 42% and the bioavailability [3] was 42%. It also gave a bioavailability [4] of 52%.

With CC(=O)CCC(=O)N[C@H]1Cc2cccc(C(=O)O)c2OB1O the Activity [5] was 0.016 µg/mL, the Activity [6] was “<=0.002 ug ml-1” and the pIC50 [7] was 7.60. The pIC50 [8] was 6.94, the pIC50 [9] was 8.10 and the pIC50 [10] was 5.84. The Activity [11] was 0.12 µg/mL, the Activity [12] was 0.06 µg/mL and the Activity [13] was 1 µg/mL. The Activity [14] was 2 µg/mL, the Activity [15] was 0.03 µg/mL and the Activity [16] was 0.06 µg/mL. The Activity [17] was 0.06 µg/mL, the Activity [18] was 4 µg/mL and the Activity [19] was 0.016 µg/mL. The Activity [20] was “<=0.002 ug ml-1”, the Activity [21] was 0.016 µg/mL and the Activity [22] was 4 µg/mL. The Activity [23] was 0.25 µg/mL, the Activity [24] was 0.5 µg/mL and the Activity [25] was 0.5 µg/mL. The Activity [26] was “<=0.002 ug ml-1”, the Activity [27] was 4 µg/mL and the Activity [28] was “<=0.002 ug ml-1”. It also gave an Activity [29] of 0.5 µg/mL, an Activity [30] of 0.12 µg/mL and an Activity [31] of 0.06 µg/mL. For the same molecule, the Activity [32] was 0.06 µg/mL and the Activity [33] was 4 µg/mL.
